High-throughput results deposited in PubChem BioAssay by Broad Institute.
This is a sample that favours compounds with a hit; in the whole collection about 1.7% have one here.
ARNT TACC3 PPI = disruptors of human ARNT/TACC3 interaction | AID 623870 | inhibition, % at 9.99 µM | AlphaScreen His-ARNT PAS-B/GST-TACC3 binding, luminescence; TACC3 fragment carries E629A point mutation | 390,000 tested, 0.66% active;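 active = mean inhibition of replicates at least 50% and at least half of replicates each reaching 50%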;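 also: 0% = complete ARNT plus TACC3 wells and 100% = ARNT alone without TACC3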
Rce1 inh = yeast Ras-converting enzyme inhibition; 290,000 tested, 0.27% active; yeast membranes, quenched prenylated peptide cleavage fluorescence; calls only;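 active = fall in fluorescence gain of 50% or more versus controls, with final raw signal at or below 3038400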;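 also: plate controls were neutral control wells for no effect and wells lacking membranes for full effect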
Target sequence (Q03530 whole entry, looked up): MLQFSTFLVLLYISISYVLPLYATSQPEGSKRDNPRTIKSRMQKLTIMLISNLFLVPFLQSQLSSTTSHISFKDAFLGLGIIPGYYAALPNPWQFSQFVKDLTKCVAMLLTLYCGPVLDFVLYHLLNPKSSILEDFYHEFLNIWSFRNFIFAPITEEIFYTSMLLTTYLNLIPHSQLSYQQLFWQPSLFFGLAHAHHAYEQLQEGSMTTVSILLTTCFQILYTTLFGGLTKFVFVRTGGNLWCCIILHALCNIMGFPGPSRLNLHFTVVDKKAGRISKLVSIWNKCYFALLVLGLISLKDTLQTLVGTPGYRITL
CAL PDZ FP-1 = inhibitors of human CAL PDZ peptide binding | Q9HD26 | purified CAL PDZ, TMR-peptide fluorescence polarization, 1 h | inhibition, % at 20 µM | 330,000 tested, 0.02% active | AID 504414;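 active = highest replicate inhibition of at least 40%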;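 also: plate controls were DMSO neutral control wells for no effect and unlabeled competitor peptide control wells for full effect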
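Material: tagged CAL PDZ protein CerCALP, purified; buffer or medium: sodium phosphate/NaCl buffer pH 7.4 with TCEP, IgG, Thesit; also added: fluorescent TMR peptide probe; schedule: 1 h incubation at room temperature before polarization reading; technique: fluorescence polarization from S- and P-plane intensities, G-factor corrected; control set: unlabelled peptide and DMSO controls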
CAL PDZ FP-2 = blocks peptide binding to the human CAL PDZ domain; 300,000 tested, 0.92% active; AID 602252; inhibition, % at 24.9 µM; purified CAL PDZ, TMR-peptide fluorescence polarization, 1 h;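 active = mean inhibition of at least 30% with at least half of replicates also reaching 30%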;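 also: 0% = DMSO neutral control and 100% = excess unlabeled competitor peptide PRC23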
AI-2 QS modul = Vibrio harveyi AI-2 quorum sensing modulation; Vibrio harveyi JMH597 AI-2 luminescence/OD600 ratio, 9 h; stronger effect = lower value; strain lacks LuxN and CqsS sensors; 0 = neutral-control median; activity change, % at 7.5 µM; 300,000 tested, 0.4% active; in the data active = activity change below about -75%, passing the limit was not always enough;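 also: luminescence divided by OD600 gain over 9 h not by final OD600 alone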
Active calls of the source: *; i = inactive; · = no result shown; + = active, no number.

SMILES | ARNT TACC3 PPI | Rce1 inh | CAL PDZ FP-1 | CAL PDZ FP-2 | AI-2 QS modul
CCOc1ccc(C(=O)N2CCN(S(=O)(=O)c3ccc4c(c3)OCCO4)CC2)cc1OCC | -1 | · | -2 | -2 | ·
CC(C)NC(=O)Nc1ccc2c(c1)C(=O)N([C@H](C)CO)C[C@@H](C)[C@H](CN(C)C(=O)Nc1ccccc1)OCCCC[C@@H](C)O2 | 12 | · | · | · | ·
CC(=O)c1cccc(NC(=O)Cn2cnc(S(=O)(=O)N3CCCCC3)c2)c1 | -5 | i | -1 | -8 | 17
CC(CCC(C)C(C)(C)C)[C@@H]1CC[C@H]2C3C[C@H](OS(O)(=S)=S)[C@H]4C[C@H](OS(O)(=S)=S)[C@@H](OS(O)(=S)=S)C[C@]4(C)[C@H]3CC[C@]12C (some centres undefined) (tested in a mixture with another compound) | 55* | · | -2 | -16 | ·
Cc1cc(=O)[nH]c(SCC(=O)NC2CCCCC2)n1 | -7 | i | -2 | 2 | 5
Cn1c(CN2CCOCC2)c(C#N)c2ccccc21 | -19 | + | 0 | 1 | 12
O=c1c2cc(N3CCOCC3)ccc2[nH]c(=S)n1CC1CCCO1 (centres undefined) | 0 | i | -1 | · | 5
O=C1c2ccsc2SCCN1Cc1ccc(F)cc1 | 9 | i | · | 39* | 11
c1cncc(CSc2ccc(-c3ccc4c(c3)OCO4)nn2)c1 | 3 | i | -2 | 46* | -7
Cc1ccc(NC2C(=O)NC(=O)NC2=O)cc1 | 41* | · | -1 | -4 | ·
O=C1c2cccnc2-c2ncccc21 | 29 | i | -1 | -4 | 10
O=C(CN1C(=O)C2C3C=CC(C3)C2C1=O)OCC(=O)c1ccccc1 (centres undefined) | · | i | -2 | -2 | 16
O=C(COC(=O)Cc1ccccc1F)Nc1ccc(SC(F)F)cc1 | 0 | i | 0 | 4 | -20
Cc1ncc(CO)c(CNc2ccc(Oc3ccccc3)cc2)c1O | 5 | i | 0 | -1 | -87*
COc1ccccc1-n1cnc2cc(C(=O)N3CCOCC3)ccc21 | 2 | i | -2 | -19 | 1
CCOC(=O)C1=C(C)OC(N)=C(C#N)C1c1cc(OC)c2c(c1)OCO2 (centres undefined) | -6 | i | -1 | · | 2
CC1=Nc2cc(C(=O)NCC3CCCO3)ccc2Sc2ccc(C)cc21 (centres undefined) | -19 | i | -2 | -2 | 28
COc1ccc(/C=C2/SC(=S)N(CCCC(=O)Nc3ccc(O)cc3)C2=O)cc1 | 2 | i | 0 | 46* | 22
O=C(CNC(=O)c1ccccc1)N/N=C/c1cc(Br)ccc1O | -2 | i | 0 | -3 | 39
CCNc1nc(NCC)nc(C(=O)OCCO)n1 | 49* | i | -1 | · | 1
CN(C)S(=O)(=O)c1cccc(NC(=S)N/N=C/c2ccc(O)c(O)c2O)c1 | 69* | i | -3 | 2 | 15
CO[C@H]1CN(C)C(=O)c2cc(NC(=O)c3ccno3)ccc2OC[C@H](C)NC[C@H]1C | 8 | · | · | · | ·
COc1ccc(N=C2SCC(=O)N2c2ccc(OC)cc2)cc1 | 0 | i | -2 | 1 | 13
Cc1ccc(N=Cc2c(O)n(C)c(=O)n(C)c2=O)nc1 | -26 | + | -2 | 1 | 37
C/C(=N\Nc1cccc2cccnc12)c1ccccn1 | 6 | i | -2 | -1 | 8
SMILES | ARNT TACC3 PPI | Rce1 inh | CAL PDZ FP-1 | CAL PDZ FP-2 | AI-2 QS modul
C(=N\NC(=Nc1ccccc1)c1ccccn1)/c1ccccn1 | 87* | i | -1 | -3 | 32
CCSc1nc2c(c(=O)[nH]1)C(c1ccccn1)C1=C(CC(C)(C)CC1=O)N2 (centres undefined) | -2 | + | 0 | -2 | 13
Cc1ccc(S(=O)(=O)N(C)CC(=O)NCCCn2nc(C)cc2C)cc1 | -11 | · | 1 | 62* | ·
N=c1n(CC(=O)c2ccc(Br)s2)c2ccccc2n1Cc1ccccc1 | 8 | i | -2 | 38* | 20
Cc1ccc(S(=O)(=O)N(CC(=O)NCCC2=CCCCC2)Cc2ccccc2)cc1 | 7 | i | 0 | -1 | -2
O=C(CSc1cccc2cccnc12)Nc1cccc(S(=O)(=O)N2CCOCC2)c1 | 26* | i | -2 | · | 4
CN(C)CC(=O)N[C@@H]1CC[C@H](CCn2cc(CN(C)C)nn2)O[C@H]1CO | -17 | · | · | · | ·
NC(=O)CCCn1c(C(=O)c2cc(Cl)c(N)c(Cl)c2)c2ccc(C(F)(F)F)cc2[n+]1[O-] | 9 | + | -3 | -1 | 14
CCN(C(=O)CCc1ccccc1)C1CCCCC1 | -15 | i | 0 | 64* | 2
O=C1C(Cl)=C(NCCN2CCOCC2)C(=O)c2ccccc21 | 66* | i | 0 | 0 | 12
O=C(Nc1ccc(OC(=O)c2ccco2)cc1)c1ccco1 | · | i | -1 | 18 | 21
O=C(N/N=C/c1ccco1)c1cc(-c2cccs2)[nH]n1 | 4 | i | -5 | 41* | 12
C=CCN(c1ccc(C(=O)Nc2ccc(NC(C)=O)cc2)cc1)S(C)(=O)=O | -9 | i | -1 | 0 | 4
Cc1ccc(C(=O)c2coc3cc([N+](=O)[O-])c(O)c([N+](=O)[O-])c23)cc1 | · | i | -1 | 0 | -90*
Cc1cccc(NC(=O)C2CCN(S(C)(=O)=O)CC2)c1C | 0 | · | -4 | 55* | ·
O=C(N/N=C/c1ccc(Cl)c([N+](=O)[O-])c1)c1cc(-c2ccc3c4c(cccc24)CC3)n[nH]1 | -1 | i | -2 | -4 | 26
O=C1CSC(c2cn(-c3ccccc3)nc2-c2cc3ccccc3oc2=O)N1Cc1ccco1 (centres undefined) | 0 | + | -1 | · | 33
Cc1onc(-c2c(F)cccc2Cl)c1C(=O)NCc1ccccn1 | 5 | i | -1 | 88* | 14
O=C(Nc1ccc(CSc2ccccc2)cc1)c1ccco1 | -7 | i | -4 | 63* | -52
O=C(Nc1ccc(F)c(S(=O)(=O)N2CCOCC2)c1)C1CCCCC1 | 23 | · | -1 | -1 | ·
Cc1ccccc1C(=O)OC(C)CN1CCN(C)CC1 (centres undefined) | -4 | i | 9 | 116* | 24
CCN(CC)C(=O)C1CCCN(C(=O)CCn2nnnc2CN2CCOCC2)C1 (centres undefined) | -1 | · | -2 | 1 | 37
COc1ccc(CNC(=O)CN2C(=O)NC(C)(c3cccc4ccccc34)C2=O)cc1OC (centres undefined) | 1 | i | -1 | 41* | 14
CCn1cc(S(=O)(=O)CC(=O)Nc2ccc(C)cc2)c2ccccc21 | 5 | i | 0 | 53* | 19
CC(C(=O)O/N=C(\N)c1cccnc1)c1ccc([N+](=O)[O-])cc1 (centres undefined) | -15 | i | -3 | 6 | 8
SMILES | ARNT TACC3 PPI | Rce1 inh | CAL PDZ FP-1 | CAL PDZ FP-2 | AI-2 QS modul
O=C(c1ccc(NS(=O)(=O)c2cccc3cccnc23)cc1)N1CCOCC1 | -1 | i | · | -3 | 3
COc1ccc2nc(N3CCCC3)[nH]c2c1 | 5 | i | -3 | · | 10
N#Cc1ccc(NC(=O)NN2CCCCCC2)cc1 | -2 | · | 0 | 82* | ·
Cc1ccc(S(=O)(=O)NCc2nc(-c3ccccc3)no2)cc1 | -18 | i | -3 | -4 | 27
Cc1cc(NC(=O)CCC(=O)N(Cc2ccco2)C(C(=O)NC2CCCCC2)c2ccccc2)no1 (centres undefined) | -3 | i | -1 | 39* | 27
COc1ccc(NC(=O)CSc2nc3sc(C)cc3c(=O)n2C)cc1 | 5 | i | -2 | 13 | 21
